Measurements from ChEMBL document CHEMBL1128224 (J Med Chem, 1995).

Columns and labels:
Mu-type opioid receptor = Mu-type opioid receptor (Cavia porcellus, UniProt P97266); experiment: The opioid receptor affinity(Ki) was evaluated by competition with [3H]DAMGO (mu) on guinea pig brain membranes; parameters: species or system Membrane
[1] = target: Kappa-type opioid receptor (Cavia porcellus) (UniProt P41144); experiment: IC50 ratio was measured on ethylketazocine (Opioid receptor kappa 1) in the guinea pig ileal longitudinal muscle(GPI) preparation
[2] = target: Delta-type opioid receptor (Mus musculus) (UniProt P32300); experiment: IC50 ratio was measured on DADLE (delta) in the mouse vas deferens (MVD) preparation
[3] = target: Delta-type opioid receptor (Mus musculus) (UniProt P32300); experiment: The antagonist potencies mediated through […] were expressed as Ke values calculated on DADLE(delta) in the mouse vas deferens(MVD) preparation; assay type: functional
Summary of the method: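 In electrically stimulated mouse vas deferens with DADLE as agonist, antagonist was preincubated 15 min at 100 nM unless otherwise specified. Ke = [antagonist]/(IC50 ratio − 1) from the Schild relationship, averaged over at least three IC50 ratio determinations.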

[4] = target: Kappa-type opioid receptor (Cavia porcellus, UniProt P41144); experiment: The opioid receptor affinity(Ki) was evaluated by competition with 9 (Opioid receptor kappa 1) on guinea pig brain membranes; parameters: species or system Membrane
[5] = target: Mu-type opioid receptor (Cavia porcellus) (UniProt P97266); experiment: IC50 ratio was measured on Morphine(mu) in the guinea pig ileal longitudinal muscle(GPI) preparation; assay type: tissue-based; conditions: Muscle tissue
[6] = target: T1, Opioid receptors; delta & kappa (Homo sapiens) (UniProt P41145+P41143); experiment: Selectivity as the ratio of IC50 value against delta receptor to that of kappa receptor.; assay type: protein assay
[7] = target: T2, Opioid receptors; mu & delta (Homo sapiens) (UniProt P41143+P35372); experiment: Selectivity as the ratio of IC50 value against delta receptor to that of mu receptor.; assay type: protein assay
[8] = target: T1, Opioid receptors; delta & kappa (Homo sapiens); experiment: Selectivity as the ratio of Ki value towards kappa receptor to that of delta 1 receptor.; assay type: protein assay
[9] = target: T2, Opioid receptors; mu & delta (Homo sapiens); experiment: Selectivity as the ratio of Ki value towards mu receptor to that of delta 1 receptor.; assay type: protein assay
Mus musculus [10] = experiment: Intracerebroventricular dose required to produce an equivalnet antagonism of DPDPE-induced antinociception.; assay type: functional
Summary of the method: (§1)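 In the mouse tail-flick assay against DPDPE-induced antinociception, the antagonist was given icv or iv. […] The iv/icv value is the ratio of these two doses.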

Mus musculus [11] = experiment: Intravenous dose required to produce an equivalnet antagonism of DPDPE-induced antinociception.; assay type: functional; summary of the method: as §1
[12] = target: Mu-type opioid receptor (Mus musculus) (UniProt P42866); experiment: Antagonist activity against the mu opioid receptor using morphine as agonist at 20 pmol/kg (icv) was determined as ratio of ED50 of antagonist to the control (ED50 of control = 9.7 (8.6-10.9) umol/kg); assay type: functional
[13] = (§2) Antagonist activity against the delta1 opioid receptor using DPDPE as agonist at 20 pmol/kg (icv) was determined as ratio of ED50 of antagonist to the control (ED50 of control = 8.6 (6.5-11.1) nmol/kg); assay type: functional
[14] = target: Delta-type opioid receptor (Homo sapiens) (UniProt P41143); conditions: 0.8 umol/kg
[15] = target: Delta-type opioid receptor (Mus musculus) (UniProt P32300); experiment: as §2; assay type: functional
[16] = target: Kappa-type opioid receptor (Mus musculus) (UniProt P33534); experiment: Antagonist activity against the kappa opioid receptor using U-50,488H as agonist at 20 pmol/kg (icv) was determined as ratio of ED50 of antagonist to the control (ED50 of control = 27.3 (8.5-52.8) umol/kg); assay type: functional
[17] = Ratio of iv dose to that of icv.; assay type: functional; summary of the method: as §1

Compound | Ki (Mu-type opioid receptor) [nM] | IC50 ratio [1] | IC50 ratio [2] | Ke [3] [nM] | Ki [4] [nM] | IC50 ratio [5] | Selectivity [6] | Selectivity [7] | Selectivity [8] | Selectivity [9] | Dose (Mus musculus [10]) [pM/kg] | Dose (Mus musculus [11]) [µM/kg] | ED50 ratio [12] | ED50 ratio [13] | ED50 ratio [14] | ED50 ratio [15] | ED50 ratio [16] | Ratio [17]
NCCC[C@@H](NC(=O)c1cccc2c3c([nH]c12)[C@@H]1Oc2c(O)ccc4c2C12CCN(CC1CC1)C(C4)[C@]2(O)C3)C(=O)O (some centres not stated) | 136 | 0.9 | 58 | 1.8 | 57 | 3 | 63 | 20 | 320 | 756 |  |  |  |  |  |  |  | 
O=C(O)C[C@@H](NC(=O)c1cccc2c3c([nH]c12)[C@@H]1Oc2c(O)ccc4c2C12CCN(CC1CC1)C(C4)[C@]2(O)C3)C(=O)O (some centres not stated) | 368 | 2.1 | 89 | 1.1 | 893 | 1.3 | 30 | 67 | 6250 | 2570 | 12.5 | 0.62 | 1 | 2.6 | 2.3 |  |  | 
Oc1ccc2c3c1O[C@H]1c4[nH]c5ccccc5c4C[C@@]4(O)[C@@H](C2)N(CC2CC2)CC[C@]314 [NALTRINDOLE] |  |  |  | 0.2 |  |  |  |  |  |  | 300 | 2.19 |  |  |  |  |  | 
N=C(N)NCCC[C@@H](NC(=O)c1cccc2c3c([nH]c12)[C@@H]1Oc2c(O)ccc4c2C12CCN(CC1CC1)C(C4)[C@]2(O)C3)C(=O)O (some centres not stated) | 333 | 1.2 | 31 | 3.3 | 188 | 1.3 | 27 | 24 | 1180 | 2100 |  |  |  |  |  |  |  | 
NCCCC[C@@H](NC(=O)c1cccc2c3c([nH]c12)[C@@H]1Oc2c(O)ccc4c2C12CCN(CC1CC1)C(C4)[C@]2(O)C3)C(=O)O (some centres not stated) | 219 | 1.1 | 20 | 5.2 | 41 | 1 | 20 | 20 | 134 | 719 |  |  |  |  |  |  |  | 
O=C(O)c1cccc2c3c([nH]c12)[C@@H]1Oc2c(O)ccc4c2C12CCN(CC1CC1)C(C4)[C@]2(O)C3 (some centres not stated) | 24 | 1 | 25 | 0.4 |  | 2 | 231 | 122 | 3250 | 1850 |  |  |  |  |  |  |  | 
O=C(O)CNC(=O)c1cccc2c3c([nH]c12)[C@@H]1Oc2c(O)ccc4c2C12CCN(CC1CC1)C(C4)[C@]2(O)C3 (some centres not stated) | 206 | 1.1 | 32 | 3.2 |  | 1.5 | 30 | 21 | 30000 | 38200 | 4.7 | 0.53 | 0.9 |  |  | 5.3 | 0.8 | 112766
